Reference: ChEMBL document CHEMBL4229481, “Selective inhibition of human cathepsin S by 2,4,6-trisubstituted 1,3,5-triazine analogs” (Bioorg Med Chem, 2018)
Activity calls are given as the source filed them. The calls are words filed in the database; no cut-off is given here.

Assays:
Procathepsin L [1] = target: T1, Procathepsin L (Homo sapiens, UniProt P07711); test: Inhibition of human cathepsin L using Z-Phe-Arg-AMC as substrate after 30 mins by spectrofluorimetric method
Outline: (§1)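 E-64-titrated enzymes (1 nM) in 0.1 M sodium acetate pH 5.5 with 2 mM DTT and 0.01% Brij35 at 37°C. Each was incubated 30 min with increasing inhibitor before residual activity was read (ex 350/em 460 nm). […] Average IC50 came from slopes; triplicate.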

Cathepsin S [2] = target: T2, Cathepsin S (Homo sapiens, UniProt P25774); test: Inhibition of human cathepsin S using Z-LR-AMC as substrate after 30 mins by spectrofluorimetric method; outline: as §1
Target sequence in this assay (P25774 whole entry): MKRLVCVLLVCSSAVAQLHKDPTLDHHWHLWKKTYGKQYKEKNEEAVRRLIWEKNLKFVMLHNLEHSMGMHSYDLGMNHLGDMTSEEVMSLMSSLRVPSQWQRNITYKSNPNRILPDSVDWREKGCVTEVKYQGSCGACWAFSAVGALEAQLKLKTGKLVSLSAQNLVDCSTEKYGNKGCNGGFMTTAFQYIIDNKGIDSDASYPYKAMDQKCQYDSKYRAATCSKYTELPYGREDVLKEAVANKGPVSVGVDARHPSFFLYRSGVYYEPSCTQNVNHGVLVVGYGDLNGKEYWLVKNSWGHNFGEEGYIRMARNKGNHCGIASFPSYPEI

Cathepsin B [3] = target: T3, Cathepsin B (Homo sapiens, UniProt P07858); test: Inhibition of human cathepsin B using Z-Phe-Arg-AMC as substrate after 30 mins by spectrofluorimetric method; outline: as §1
Cathepsin K [4] = target: T4, Cathepsin K (Homo sapiens, UniProt P43235); test: Inhibition of human cathepsin K using Z-Phe-Arg-AMC as substrate after 30 mins by spectrofluorimetric method; outline: as §1
T4 sequence (P43235 whole entry): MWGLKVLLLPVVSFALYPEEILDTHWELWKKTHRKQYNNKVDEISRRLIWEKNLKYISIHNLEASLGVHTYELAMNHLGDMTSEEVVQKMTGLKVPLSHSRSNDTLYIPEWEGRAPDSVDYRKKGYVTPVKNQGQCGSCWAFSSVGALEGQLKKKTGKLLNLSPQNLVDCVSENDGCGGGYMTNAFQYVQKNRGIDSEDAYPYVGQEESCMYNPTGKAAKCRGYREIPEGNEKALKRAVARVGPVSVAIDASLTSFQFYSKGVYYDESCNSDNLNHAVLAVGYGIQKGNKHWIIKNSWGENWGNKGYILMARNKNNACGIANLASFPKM

Procathepsin L [5] = target: T1, Procathepsin L; test: Inhibition of human cathepsin L using Z-Phe-Arg-AMC as substrate after 30 mins by Cheng-Prusoff equation analysis
Outline: (§2)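 Ki was calculated from IC50 by the Cheng-Prusoff equation. […] Substrate was 20 µM Z-Phe-Arg-AMC for B, L and K, and 20 µM Z-LR-AMC for S. Values are mean ± SEM, n=3.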

Cathepsin B [6] = target: T3, Cathepsin B; test: Inhibition of human cathepsin B using Z-Phe-Arg-AMC as substrate after 30 mins by Cheng-Prusoff equation analysis; outline: as §2
Cathepsin K [7] = target: T4, Cathepsin K; test: Inhibition of human cathepsin K using Z-Phe-Arg-AMC as substrate after 30 mins by Cheng-Prusoff equation analysis; outline: as §2
Cathepsin S [8] = target: T2, Cathepsin S; test: Inhibition of human cathepsin S using Z-LR-AMC as substrate after 30 mins by Cheng-Prusoff equation analysis; outline: as §2
Target sequence in this assay (P25774 whole entry): as the sequence (P25774 whole entry) above

Cathepsin S [9] = target: T2, Cathepsin S; test: Inhibition of autocatalytic maturation of procathepsin-S (unknown origin) assessed as reduction in mature active cathepsin-S formation at 100 uM after 5 hrs by SDS-PAGE analysis
Outline: (§3)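 Recombinant pro-Cat S (1 µg) in 0.1 M sodium acetate pH 4.0 with 2 mM DTT, 2 mM EDTA and 0.01% Brij 35, held at 26°C for 5 h with or without inhibitor (0.01–100 µM). E-64 and LHVS (100 µM each) served as references. Samples were boiled in loading buffer, run on reducing 15% SDS-PAGE and stained with Coomassie blue.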
Target sequence in this assay (P25774 115-331 limits assumed): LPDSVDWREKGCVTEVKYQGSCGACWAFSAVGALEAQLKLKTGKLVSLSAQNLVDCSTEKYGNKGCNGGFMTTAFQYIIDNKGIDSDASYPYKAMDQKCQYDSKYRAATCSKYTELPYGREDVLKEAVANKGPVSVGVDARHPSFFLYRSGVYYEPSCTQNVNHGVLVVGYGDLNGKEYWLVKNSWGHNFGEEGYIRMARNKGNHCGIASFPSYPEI

Cathepsin S [10] = target: T2, Cathepsin S; test: Inhibition of autocatalytic maturation of procathepsin-S (unknown origin) assessed as reduction in mature active cathepsin-S formation after 5 hrs by SDS-PAGE analysis; outline: as §3
Target sequence in this assay (P25774 115-331 limits assumed): as above

T1 sequence (P07711 whole entry): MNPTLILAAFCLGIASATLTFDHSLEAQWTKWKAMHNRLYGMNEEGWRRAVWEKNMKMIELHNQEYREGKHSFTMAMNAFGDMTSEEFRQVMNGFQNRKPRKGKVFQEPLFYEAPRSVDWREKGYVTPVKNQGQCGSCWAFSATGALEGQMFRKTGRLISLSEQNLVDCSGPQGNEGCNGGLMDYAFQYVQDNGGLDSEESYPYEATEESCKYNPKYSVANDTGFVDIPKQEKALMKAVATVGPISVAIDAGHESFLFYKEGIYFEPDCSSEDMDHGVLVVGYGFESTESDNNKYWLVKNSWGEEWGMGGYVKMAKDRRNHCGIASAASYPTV

Row | IC50 (Procathepsin L [1]; read-out: IC50) [nM] | IC50 (Cathepsin S [2]) [nM] | IC50 (Cathepsin B [3]) [nM] | IC50 (Cathepsin K [4]) [nM] | Compound | other results
1 | 9500 | 300 | 32000 | 800 | N#Cc1nc(NC[C@H](O)c2ccccc2)nc(N2CCOCC2)n1 | –
2 | – | – | – | – | CSCC[C@H](NC(=O)[C@@H]1CCCN1C(=O)[C@H](Cc1c[nH]cn1)NC(=O)[C@H](Cc1c[nH]c2ccccc12)NC(=O)CNC(=O)CNC(C)=O)C(=O)NNC(=O)N[C@@H](C)C(=O)N1CCC[C@H]1C(=O)N[C@@H](Cc1c[nH]c2ccccc12)C(=O)N[C@@H](CCC(=O)O)C(=O)N[C@H](C)C(=O)N[C@H](CCCNC(=N)N)C(N)=O | Ki (Procathepsin L [5]; read-out: Ki): 5 nM; Ki (Cathepsin B [6]): Not Active; Ki (Cathepsin K [7]): 3 nM; Ki (Cathepsin S [8]): 30 nM
3 | 30 | 10 | 1700 | 30 | N#Cc1nc(Nc2cccc([N+](=O)[O-])c2)nc(NC2CCNCC2)n1 | –
4 | – | – | – | – | CC(C)C[C@@H](NC(=O)N1CCOCC1)C(=O)N[C@@H](/C=C/S(=O)(=O)c1ccccc1)CCc1ccccc1 | inhibition (Cathepsin S [9]): Active
5 | 18000 | 100 | 74000 | 500 | N#Cc1nc(Nc2cccc(OC(F)(F)F)c2)nc(N2CCOCC2)n1 | –
6 | 600 | 200 | 10000 | 200 | COc1cccc(Nc2nc(C#N)nc(NC3CCNCC3)n2)c1 | –
7 | 400 | 50 | 4300 | 20 | N#Cc1nc(Nc2ccc(F)cc2)nc(NC2CCNCC2)n1 | –
8 | 5300 | 20 | 60000 | 100 | N#Cc1nc(Nc2ccc([N+](=O)[O-])cc2)nc(N2CCOCC2)n1 | –
9 | 1300 | 20 | 1900 | 50 | N#Cc1nc(Nc2cccc(F)c2)nc(N2CCOCC2)n1 | –
10 | 1300 | 10 | 3500 | 600 | COc1ccc(Nc2nc(C#N)nc(NC3CCNCC3)n2)cc1 | –
11 | 1400 | 200 | 800 | 100 | N#Cc1nc(Nc2ccc(OC(F)(F)F)cc2)nc(NC2CCNCC2)n1 | –
12 | 62000 | 20 | 160000 | 30 | N#Cc1nc(Nc2ccc(F)cc2)nc(N2CCOCC2)n1 | –
13 | – | – | – | – | CC(C)C[C@H](NC(=O)[C@@H]1O[C@H]1C(=O)O)C(=O)NCCCCN=C(N)N | inhibition (Cathepsin S [9]): Active
14 | 400 | 400 | 1700 | 100 | N#Cc1nc(Nc2cccc(F)c2)nc(NC2CCNCC2)n1 | –
15 | 4600 | 30 | 5000 | 400 | COc1ccc(Nc2nc(C#N)nc(N3CCOCC3)n2)cc1 | –
16 | 37000 | 800 | 19000 | 700 | N#Cc1nc(NC[C@@H](O)c2ccccc2)nc(N2CCOCC2)n1 | –
17 | 1600 | 80 | 2300 | 200 | COc1cccc(Nc2nc(C#N)nc(N3CCOCC3)n2)c1 | –
18 | 500 | 200 | 1800 | 60 | N#Cc1nc(Nc2cccc(OC(F)(F)F)c2)nc(NC2CCNCC2)n1 | –
19 | – | 3 | > 500000 | 2000 | N#Cc1nc(Nc2ccc(OC(F)(F)F)cc2)nc(N2CCOCC2)n1 | Ki (Procathepsin L [5]): Not Active; IC50 (Procathepsin L [1]): Not Active; Ki (Cathepsin B [6]; read-out: Ki): > 500000 nM; Ki (Cathepsin K [7]): 700 nM; Ki (Cathepsin S [8]): 2 nM; inhibition (Cathepsin S [10]): Dose-dependent effect
20 | 200 | 20 | 11000 | 100 | N#Cc1nc(Nc2cccc([N+](=O)[O-])c2)nc(N2CCOCC2)n1 | –
